Active and inactive are the calls of the source. No cut-off for these calls is given here.

Data set [1] relates to Middle East respiratory syndrome-related coronavirus. Kind of data set: Binding affinity to N-terminal domain of MERS-CoV nucleocapsid protein assessed as interaction with W43 pocket at 10 uM incubated for 1 hr by fluorescence spectral analysis. Put shortly: (§1)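 1 μM N protein was incubated with 10 μM compound or buffer at 4 °C for 1 h in 50 mM Tris-HCl (pH 8.3), 150 mM NaCl. Tryptophan fluorescence was excited at 280 nm and emission scanned over 300–400 nm.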

For data set [2] the test system is unchanged. Kind of data set: Binding affinity to N-terminal domain of MERS-CoV nucleocapsid protein assessed as denaturation melting temperature at 10 uM incubated for 1 hr by fluorescent thermal stability assay (reference value: 42 degC).
The nature of data set [3]: Cytotoxicity in African green monkey Vero E6 cells incubated for 48 hrs by neutral red uptake assay. It is filed as cell-based, Vero C1008. As to conditions: chlorocebus sabaeus.
The nature of data set [4]: Therapeutic index, ratio of CC50 for cytotoxicity in African green monkey VeroE6 cells incubated for 48 hrs by neutral red uptake assay to EC50 for antiviral activity against MERS-CoV infected in African green monkey Vero E6 cells incubated for 48 hrs by neutral red uptake assay. It is filed as toxicity, cell-based, Vero C1008. As to conditions: read-out: Ratio CC50/EC50.

Data set [5] concerns Middle East respiratory syndrome-related coronavirus. Kind of data set: Antiviral activity against MERS-CoV infected in African green monkey Vero E6 cells incubated for 48 hrs by neutral red uptake assay. In kind it is functional, organism-based. Particulars: Vero C1008, 48 h.
For data set [6] the test system is unchanged. Kind of data set: Binding affinity to N-terminal domain of MERS-CoV nucleocapsid protein assessed as maximum dimension at 440 uM by SAXS analysis (reference value: 207 angstrom).
The test system is the same in data set [7]. Kind of data set: Binding affinity to N-terminal domain of MERS-CoV nucleocapsid protein assessed as radius of gyration at 440 uM by SAXS analysis (reference value: 58 angstrom).
For data set [8] the test system is unchanged. Kind of data set: Binding affinity to N-terminal domain of MERS-CoV nucleocapsid protein assessed as induction of blue shift in fluorescence spectrum at 10 uM incubated for 1 hr by fluorescence spectral analysis. In short, it runs like this: as §1
Data set [9] has as its system Vero C1008. Kind of data set: Antiviral activity against HCoV EMC/2012 infected in African green monkey Vero E6 cells assessed as reduction in viral titer at 50 uM incubated for 48 hrs by crystal violet staining based viral plaque assay. It is filed as functional. Particulars: Human betacoronavirus 2c EMC/2012.
Data set [10] is described as follows: Antiviral activity against HCoV EMC/2012 infected in African green monkey Vero E6 cells assessed as reduction in viral replication at 50 uM incubated for 48 hrs by RT-qPCR analysis. It is filed as functional, Human betacoronavirus 2c EMC/2012, Vero C1008. Further details: scale not given: the % may be the effect or the level left. (Real-time PCR tracks product formation cycle by cycle.)

Data set [11] relates to Vero C1008. Kind of data set: Antiviral activity against HCoV EMC/2012 infected in African green monkey Vero E6 cells assessed as reduction in viral titer at 100 uM incubated for 48 hrs by crystal violet staining based viral plaque assay. In kind it is functional. As to conditions: Human betacoronavirus 2c EMC/2012.
For data set [12], the system named is Vero C1008. Kind of data set: Antiviral activity against HCoV EMC/2012 infected in African green monkey Vero E6 cells assessed as reduction in viral replication at 100 uM incubated for 48 hrs by RT-qPCR analysis. In kind it is functional. As to conditions: Human betacoronavirus 2c EMC/2012.
In data set [13] the test system is Vero C1008. Kind of data set: Induction of intracellular nucleocapsid protein aggregation in HCoV EMC/2012 infected in African green monkey Vero E6 cells at 50 uM by immunofluorescence microscopy. In kind it is cell-based. Particulars: Human betacoronavirus 2c EMC/2012.
Data set [14] concerns Vero C1008. Kind of data set: Inhibition of nucleocapsid protein expression in HCoV EMC/2012 infected in African green monkey Vero E6 cells at 100 uM by immunofluorescence microscopy. Particulars: Human betacoronavirus 2c EMC/2012. It is filed as functional.

The Tm is the temperature at the midpoint of the melting transition. The CC50 is the concentration at which the toxic effect on the cells reaches its halfway point. For orientation: EC50 means the concentration at which the effect is half-maximal. For `CN(C)Cc1c[nH]c2ccc(OCc3ccccc3)cc12`, the outcome in data set [1], in data set [8], in data set [9], in data set [11], in [12] and in data set [13] was Active. In addition, the Tm in data set [2] was 45 °C. The molecule also had a CC50 at 48 h in data set [3] of 805 µM. For the same molecule, the selectivity ratio at 48 h in data set [4] amounted to 25.1. Moreover, the EC50 in data set [5] amounted to 32.1 µM. The Activity in data set [6] was 230 Angstrom; in data set [7], 65 Angstrom; in data set [10], 40%. Moreover, the inhibition entry in [14] was “Active”.
In the case of `CCc1cccc2c3c([nH]c12)C(CC)(CC(=O)O)OCC3` (stereo not given) [ETODOLAC], in data set [1], the outcome was Active. In addition, the CC50 at 48 h in data set [3] amounted to 570 µM. Besides, in data set [5], the EC50 is above 100 µM.
For `O=C(OCc1ccccc1)N1c2ccccc2CC1CO` (stereo not given), in that order: “Active”, 460 µM and above 100 µM.

Source of the values: ChEMBL document CHEMBL4376899, “Structure-Based Stabilization of Non-native Protein-Protein Interactions of Coronavirus Nucleocapsid Proteins in Antiviral Drug Design” (J Med Chem, 2020).
